Compound activity from PubChem BioAssay.
DNA FID counter – displaces DNA intercalator in HCV helicase counter-screen | DNA fluorescent intercalator displacement, fluorescence | inhibition, % at 7.9 µM | hit rate 0.17% among 290,000; in the data active = inhibition above about 37%;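 note: higher means more ethidium bromide displaced from hairpin DNA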
Apaf1 inhib – inhibitors of human Apaf-1 apoptosome | O14727 | reconstituted apoptosome caspase-3 activity, DEVD-Rh110 fluorescence | AID 489030 | inhibition, % at 20 µM | hit rate 0.71% among 330,000; active = inhibition of at least 40% at 20 µM
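Assay system – apoptosome proteins · Medium – Hepes buffer, pH 7.5 · Also added – cytochrome c with DEVD-Rh110 · Timing – 30 min compound preincubation, 50 min activation, room temperature · Detection – Rh110 fluorescence, excitation 480 nm, emission 540 nm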
RAD52 anneal inh – RAD52 (human) annealing inhibition. P43351. recombinant RAD52 DNA annealing, FRET fluorescence. inhibition, % at 18.7 µM. hit rate 0.46% among 360,000. AID 651710;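 active = every replicate showing at least 50% inhibition; inconclusive = mean inhibition at least 50% but not in every replicate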
Neddylation inh – blocks human cullin neddylation; TR-FRET cullin neddylation, biochemical; calls only at 25 µM; hit rate 0.58% among 360,000; AID 651699; in the data active = inhibition above about 36%
RAD54 inh – RAD54 (human) branch migration inhibition; Q92698; RAD54 Holliday junction branch migration, FAM/BHQ fluorescence; inhibition, % at 10.4 µM; hit rate 0.14% among 360,000; AID 602329;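 active = mean normalized replicate activity at least 40 and at least half of replicates scoring 40 or more; inconclusive = only one of the two criteria met; inactive = mean below 40 and under half of replicates reaching 40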;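 note: inhibitors cause a drop in the FAM fluorescence signal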
UBC13 inh – blocks human UBC13 polyubiquitin chain formation; P61088; TR-FRET; inhibition, % at 20 µM; hit rate 0.47% among 330,000; in the data active = inhibition above about 45%, passing the limit was not always enough; inconclusive = no clear call, values can overlap the other calls
Target sequence (P61088 whole entry, looked up): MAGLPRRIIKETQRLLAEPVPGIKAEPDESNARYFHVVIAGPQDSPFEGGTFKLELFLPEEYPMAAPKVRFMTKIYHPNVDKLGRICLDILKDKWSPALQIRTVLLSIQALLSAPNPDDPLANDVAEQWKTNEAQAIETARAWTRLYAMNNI
Casp3 counter – counter-screen for UBC13 inhibitors: human caspase-3 inhibition. shares compounds with UBC13 inh. Recombinant caspase-3, Caspase-Glo 3/7 luminescence, 60 min. inhibition, % at 20 µM. hit rate 4% among 1,400. AID 488856;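 active = mean inhibition across replicates above about 26%, limit read from the data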
Target sequence (P42574 whole entry, looked up): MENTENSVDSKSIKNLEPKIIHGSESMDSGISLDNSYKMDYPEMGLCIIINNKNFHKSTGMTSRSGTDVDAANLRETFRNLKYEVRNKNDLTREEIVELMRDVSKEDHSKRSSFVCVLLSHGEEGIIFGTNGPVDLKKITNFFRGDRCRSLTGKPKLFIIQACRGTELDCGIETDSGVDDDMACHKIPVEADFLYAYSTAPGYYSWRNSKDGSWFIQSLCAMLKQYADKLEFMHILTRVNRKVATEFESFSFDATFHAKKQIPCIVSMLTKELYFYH
UBC13 confirm – human UBC13 polyubiquitin inhibition, confirmed; shares compounds with UBC13 inh; UBC13 polyubiquitination, TR-FRET, biochemical; inhibition, % at 10 µM; hit rate 68% among 1,400; AID 488859; in the data active = inhibition above about 45%; inconclusive = no clear call, values can overlap the other calls
Large screens that a line does not name were inactive (follow-up assays come after a bar, where shown). This is a sample that favours compounds with a hit; in the whole collection about 1.6% have one here.

COc1ccc(C2C3=C(CC(C)(C)CC3=O)Nc3cc4c(cc32)OCO4)cc1 (stereo not given)	none (not shown: RAD52 anneal inh, Neddylation inh)
CC(=O)Nc1sc2c(c1-c1nc3ccccc3s1)CCN(C(C)C)C2	DNA FID counter 60, RAD54 inh 78, UBC13 inh 60 (no result: RAD52 anneal inh) | Casp3 counter inactive | UBC13 confirm inactive
COc1ccc(-c2ccc(OC)c([C@H]3[C@H]4C=CC[C@@H](C)[C@@H]4C(=O)N3Cc3ccccc3)c2)cc1C	none (no result: DNA FID counter)
Cc1c(OCC(=O)NCc2ccccn2)ccc2c3c(c(=O)oc12)CCCC3	none
CCN1CCN(Cc2ccc(NC(=O)c3cc(NC(=O)c4cc(C)on4)cc(OC)c3)cc2C(F)(F)F)CC1	DNA FID counter 42, UBC13 inh 52 | Casp3 counter inactive | UBC13 confirm inactive
c1ccc2[nH]c(NCCCN3CCOCC3)nc2c1	none (no result: RAD52 anneal inh)
CCn1c(SCC(=O)Nc2oc(C)c3c(C)n[nH]c(=O)c23)nc2sc(C)c(C)c2c1=O	UBC13 inh 64 (no result: DNA FID counter, RAD52 anneal inh) | Casp3 counter inactive | UBC13 confirm inactive
Cc1noc(C)c1S(=O)(=O)Nc1ccc2c(c1)C(=O)N([C@@H](C)CO)C[C@@H](C)[C@H](CN(C)S(=O)(=O)c1ccc(F)cc1)OCCCC[C@@H](C)O2	none (no result: DNA FID counter, Apaf1 inhib, Neddylation inh, UBC13 inh)
COc1ccccc1-c1cccc(-c2nc(C(=O)N3CCOCC3)cc3c2[C@H](CCO)N([S@@](=O)C(C)(C)C)C3)c1	none (no result: DNA FID counter, Apaf1 inhib, Neddylation inh, UBC13 inh)
O=C(COc1ccc(Cc2ccccc2)cc1)c1ccc(F)cc1	UBC13 inh 45 | Casp3 counter 49 | UBC13 confirm inactive
Cc1coc2c(C)c3oc(=O)c(CCC(=O)NCCCn4ccnc4)c(C)c3cc12	none (not shown: Neddylation inh)
Cc1cccc2sc(N(CCN3CCOCC3)C(=O)CCS(=O)(=O)c3ccccc3)nc12	UBC13 inh 59 (no result: DNA FID counter) | Casp3 counter inactive | UBC13 confirm 79
C[C@@H]1CCCCCCCCC(=O)OCCN[C@H](C)CCCCCCCCC(=O)OCCN[C@H](C)CCCCCCCCC(=O)OCCN1	Apaf1 inhib 68, UBC13 inh 63 (no result: DNA FID counter, RAD52 anneal inh) | Casp3 counter inactive | UBC13 confirm 51
Cn1c(NCc2ccccc2)nc2cc(-c3ccccc3)sc2c1=O	none (no result: DNA FID counter, Apaf1 inhib, UBC13 inh)
O=C(NCCCN1CCN(c2ccc(F)cc2)CC1)C1CCCN(c2ncnc3c2nc2n3CCCCC2)C1 (stereo not given)	UBC13 inh 83 | Casp3 counter inactive | UBC13 confirm 107
COc1ccc2sc(N(CCCN(C)C)C(=O)c3ccc(S(=O)(=O)N4CCc5ccccc5C4)cc3)nc2c1	UBC13 inh 75 (no result: DNA FID counter) | Casp3 counter inactive | UBC13 confirm 110
C[C@H]1CCCCO[C@H](CN(C)C(=O)c2ccccc2)[C@@H](C)CN([C@@H](C)CO)C(=O)c2cc(NC(=O)CCCN(C)C)ccc2O1	none (no result: DNA FID counter, Apaf1 inhib, Neddylation inh, UBC13 inh)
COc1ccc(C(=O)Nc2ccc3oc(-c4cccc(F)c4)nc3c2)cc1OC	UBC13 inh 54 (no result: DNA FID counter) | Casp3 counter inactive | UBC13 confirm inactive
O=[N+]([O-])c1ccc(C[n+]2cccc3ccccc32)cc1	none (no result: RAD54 inh)
O=c1ccc2ccc(OCc3nnc(-c4ccccc4Br)o3)cc2o1	none (no result: RAD52 anneal inh, RAD54 inh)
COc1ccccc1NC(=O)COC(=O)c1cc(C)nc2ccccc12	UBC13 inh 48 (no result: DNA FID counter) | Casp3 counter inactive | UBC13 confirm inactive
NC1=NC[C@H](Cc2ccc(O)cc2)N1CCc1cccc2ccccc12	UBC13 inh 61 (no result: DNA FID counter) | Casp3 counter inactive | UBC13 confirm 50
CC(=O)Nc1ccc(S(=O)(=O)Nc2cccc(-c3nc4ccccc4o3)c2)cc1	none (not shown: RAD52 anneal inh, Neddylation inh)
Clc1ccc2c(c1)CNc1c(ncnc1N1CCOCC1)O2	UBC13 inh 50 (no result: RAD52 anneal inh) | Casp3 counter inactive | UBC13 confirm inactive
Cc1ccc(N(C(=O)c2snc(C(N)=O)c2N)C(C(=O)NCCC(C)C)c2ccco2)cc1 (stereo not given)	UBC13 inh 74 (not shown: Neddylation inh, RAD54 inh) | Casp3 counter inactive | UBC13 confirm 62
O=C(Nc1cccc2nsnc12)c1ccc(-c2cccc(Cl)c2)o1	UBC13 inh 49 (not shown: RAD52 anneal inh, Neddylation inh) | Casp3 counter 32 | UBC13 confirm inactive
COc1ccc(Nc2cc(Nc3cc(OC)c(OC)c(OC)c3)ncn2)cc1	UBC13 inh 55 | Casp3 counter inactive | UBC13 confirm 58
CCC(C)[C@H]1CN=C(N)N1CCc1cccc2ccccc12 (stereo not given in full)	UBC13 inh 45 (no result: DNA FID counter) | Casp3 counter inactive | UBC13 confirm 51
O=C(Nc1ccc2c(c1)OCO2)c1cc(-c2cccc(O)c2)on1	none
COC(=O)c1cc(NCc2ccc3c(c2)OCO3)ccc1N1CCOCC1	none (no result: RAD52 anneal inh)
CCOc1ccc(N2C(=O)C3C(c4ccccc4)=NN(c4ccccc4)C3C2=O)cc1 (stereo not given)	UBC13 inh 56 (not shown: Neddylation inh) | Casp3 counter inactive | UBC13 confirm inactive
CNCc1cc(Br)c(OCC(=O)Nc2ccccc2OC)c(OC)c1	UBC13 inh 65 (no result: RAD54 inh) | Casp3 counter inactive | UBC13 confirm 103
Cc1ccc(S(=O)(=O)CCC(=O)N(CCN2CCOCC2)c2nc3ccccc3s2)cc1	none (no result: DNA FID counter)
CCCN1C[C@H](C)[C@H](OC)CN(C)C(=O)c2cc(NS(=O)(=O)c3cn(C)cn3)ccc2OC[C@H]1C	none (no result: DNA FID counter, Apaf1 inhib, Neddylation inh, UBC13 inh)
NC1=NC[C@H](Cc2ccccc2)N1CCCCC1CCCCC1	Apaf1 inhib 67, UBC13 inh 86 (no result: DNA FID counter) | Casp3 counter inactive | UBC13 confirm 80
O=C(COC(=O)c1cc(=O)[nH]c(=O)[nH]1)Nc1cccc(Cl)c1	UBC13 inh 66 (no result: DNA FID counter) | Casp3 counter inactive | UBC13 confirm 51
O=C(COc1ccc(Cl)cc1)N1N=C(c2cccs2)CC1c1ccco1 (stereo not given)	none (no result: DNA FID counter, Apaf1 inhib, UBC13 inh)
CS(=O)(=O)Nc1ccc2c(c1)[C@H]1C[C@@H](CC(=O)NCc3ccccn3)O[C@@H](CO)[C@H]1O2	none (no result: DNA FID counter, Apaf1 inhib, Neddylation inh, UBC13 inh)
COc1ccc(N(C(=O)c2snc(C(N)=O)c2N)C(C(=O)NC2CCCCC2)c2ccc(C)o2)cc1 (stereo not given)	UBC13 inh 60 | Casp3 counter inactive | UBC13 confirm 55
CCOc1ccc(C(C(=O)NCC2CCCO2)N(C(=O)c2snc(C(N)=O)c2N)c2ccccc2F)cc1 (stereo not given)	UBC13 inh 48 (not shown: Neddylation inh) | Casp3 counter inactive | UBC13 confirm 48
COc1cc(OC)cc(-c2sc3ccc(OC)cc3c2C#CCO)c1	none (no result: DNA FID counter)
